# Experimental data gathered from unrelated publications.
# Target: Ephrin type-A receptor 6 (EPHA6, Homo sapiens, UniProt Q9UF33)
# Sequence (Q9UF33 23-1036, as in one of the studies): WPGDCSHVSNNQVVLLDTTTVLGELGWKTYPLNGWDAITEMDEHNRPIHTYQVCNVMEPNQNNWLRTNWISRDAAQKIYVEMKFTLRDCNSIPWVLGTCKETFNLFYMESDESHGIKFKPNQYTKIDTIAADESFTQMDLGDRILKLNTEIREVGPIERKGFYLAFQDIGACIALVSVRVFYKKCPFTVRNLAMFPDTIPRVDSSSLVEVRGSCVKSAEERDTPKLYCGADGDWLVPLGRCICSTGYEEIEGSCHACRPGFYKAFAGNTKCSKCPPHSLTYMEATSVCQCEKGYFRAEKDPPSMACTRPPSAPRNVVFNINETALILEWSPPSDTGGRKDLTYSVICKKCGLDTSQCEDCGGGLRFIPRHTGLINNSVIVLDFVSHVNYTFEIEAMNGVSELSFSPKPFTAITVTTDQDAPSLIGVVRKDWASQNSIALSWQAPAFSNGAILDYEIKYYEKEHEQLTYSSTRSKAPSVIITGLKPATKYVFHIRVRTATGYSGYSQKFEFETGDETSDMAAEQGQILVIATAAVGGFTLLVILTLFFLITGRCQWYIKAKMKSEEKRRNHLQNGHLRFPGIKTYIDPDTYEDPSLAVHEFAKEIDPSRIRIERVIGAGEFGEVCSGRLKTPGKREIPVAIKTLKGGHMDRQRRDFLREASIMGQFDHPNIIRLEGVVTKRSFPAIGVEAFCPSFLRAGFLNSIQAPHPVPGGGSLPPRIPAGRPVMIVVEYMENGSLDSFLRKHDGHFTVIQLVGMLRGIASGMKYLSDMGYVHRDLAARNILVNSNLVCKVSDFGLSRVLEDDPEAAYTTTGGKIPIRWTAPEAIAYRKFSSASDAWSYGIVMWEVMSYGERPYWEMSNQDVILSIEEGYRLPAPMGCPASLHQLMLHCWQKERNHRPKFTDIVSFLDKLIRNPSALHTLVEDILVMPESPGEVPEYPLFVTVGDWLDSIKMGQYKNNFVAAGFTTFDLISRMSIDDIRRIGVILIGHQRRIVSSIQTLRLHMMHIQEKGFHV
SMILES,effect on,method,tested at,remaining binding
Cn1nc(C(=O)NCc2ccc(C(=O)O)cc2)cc1-c1ccc2[nH]ccc2c1,cell-free assay,competition with immobilised ligand,0.1 µM,100%
C=CC(=O)N1CCC(C(=O)NCC(=O)N2CCN(c3nc(-c4cnc(N)nc4C(F)F)nc(N4CCOCC4)n3)CC2)CC1,binding,competition with immobilised ligand,1 µM,100%
Cc1cnc(Nc2ccc(C(=O)N3CCC(N4CCCC4)CC3)cc2)nc1-c1cc2ccccc2s1,binding,competition with immobilised ligand,1 µM,65%
CCN1CCN(Cc2ccc(C(=O)Nc3ccc(C)c(Oc4ccc5c(c4)CC(=O)N5)c3)cc2C(F)(F)F)CC1,binding,competition with immobilised ligand,1 µM,100%
O=C(NCCCN1CCOCC1)c1ccc(Nc2nccc(-c3cc4ccccc4s3)n2)cc1,binding,competition with immobilised ligand,1 µM,97%
O=C(Nc1c[nH]nc1C(=O)NC1CCNCC1)c1cc(F)cc(F)c1,binding,competition with immobilised ligand,1 µM,100%
O=C(c1ccc(Nc2ncc(Cl)c(-c3ccc(Cl)s3)n2)cc1)N1CCC(N2CCCC2)CC1,binding,competition with immobilised ligand,1 µM,51%
COc1cnc(Nc2cccc(S(N)(=O)=O)c2)nc1N1CCN(c2ccccc2)C(=O)C1,binding,competition with immobilised ligand,1 µM,100%
CCS(=O)(=O)c1cc2cc(C[C@@](O)(CC(C)(C)c3ccc(F)cc3C(N)=O)C(F)(F)F)[nH]c2cn1,cell-free assay,competition with immobilised ligand,1 µM,100%
c1cnn2ncc(-c3ccnc(N4CCC45COC5)n3)c2c1,binding,,1 µM,95%
CC(=O)N1CCC(c2ccc(C(=O)NC3=NCCN3)cc2C(F)(F)F)CC1,cell-free assay,competition with immobilised ligand,1 µM,98%
N[C@H]1CCN(c2nccc(-c3cnn4ncccc34)n2)C1,binding,,1 µM,100%
CNC(=O)Nc1ccc2c(c1)[C@@]1(CC2)OC(=O)N(CC(=O)N(Cc2ccc(F)cc2)[C@@H](C)C(F)(F)F)C1=O,cell-free assay,competition with immobilised ligand,1 µM,91%
C[C@@H]1CCN(c2nccc(-c3cnn4ncccc34)n2)C1,binding,,1 µM,100%
CNCc1ccccc1-c1csc([C@H](C)Nc2nc(C)nc3cc(OC)c(OC)cc23)c1,cell-free assay,competition with immobilised ligand,1 µM,100%
CN(CCCC(F)(F)F)c1nccc(-c2cnn3ncccc23)n1,binding,,1 µM,89%
COc1ncc2cc3ccccc3nc2c1C#N,cell-free assay,competition with immobilised ligand,5 µM,98%
CC1CCCN1c1nccc(-c2cnn3ncccc23)n1 (stereo not drawn),binding,,1 µM,94%
O=C(N[C@H]1CCCCC/C=C\C2C[C@@]2(C(=O)O)NC(=O)[C@@H]2C[C@@H](Oc3ccncc3)CN2C1=O)OC1CCCC1 (stereo partly drawn),cell-free assay,competition with immobilised ligand,1 µM,100%
CN(C)c1nccc(-c2cnc3ncccn23)n1,binding,,1 µM,98%
C[C@@H](c1ccc(-n2cnc3c(N)ncnc32)cc1)N1CCc2nn(C)c(Cc3ccccc3)c2C1=O,binding,competition with immobilised ligand,0.1 µM,100%
